In paper PMC3397136 (Amino Acids, 2011):
“And” between values parts separate entries of the source, which are not always exact repeats. Identical values can stand only once. Like-named read-outs stand apart in the source and are kept apart here. Positions of bridges follow the written chain, without caps; N, C: chain ends. No end group written: not given here.

Assays:
strips of rat uterus [1] = assay type: cell-based; conditions: for anti-oxytocic potency, times less potent than the mother compound III: in vitro uterus test
In short: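 Wistar rats were brought into estrus by estrogen injection 48 h before use. After decapitation, uterine horns were cut longitudinally and mounted in an organ bath without Mg2+, and isometric contraction height was recorded. Oxytocin standard, with or without test compound, or test compound alone was dosed cumulatively in doubling concentrations at 1 min intervals until maximal response. Results are agonist IU/mg or antagonist pA2, using uteri from 3–5 rats, mean ± SEM.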

[2] = tested on: arterial blood pressure (pressor response to AVP); test: vasopressor test in phenoxybenzamine-treated male rats under urethane anesthesia; assay type: in vivo, rat; conditions: for Pressor IU/mg or pA2 (0 = no activity): 0 means no activity up to the dose of 0.15 mg/kg of experimental animal; for pressor activity (in words) / Pressor pA2 (antagonist): rat; for pressor activity (in words): in vivo; for Pressor pA2 (antagonist): i.v., antagonist 1 min before AVP
In short: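 Male Wistar rats were pretreated with phenoxybenzamine and anesthetized with urethane, and arterial blood pressure was recorded. AVP standard was given as single femoral-vein injections to build dose–response curves with and without antagonist, which was given 1 min earlier. Results are IU/mg for agonists or pA2 for antagonists, with distribution volume taken as 67 ml/kg. Inactivity means no response up to 0.15 mg/kg. 3–5 experiments, mean ± SEM.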

[3] = tested on: conscious male rats (antidiuresis); test: antidiuretic test on conscious male rats; assay type: in vivo, rat; conditions: for Antidiuretic IU/mg: single value given, no level given; for Antidiuretic IU/mg (200 min): level t1/2 200 min (in parentheses); for Antidiuretic IU/mg (200 min) / Antidiuretic IU/mg 60 min: s.c., AVP taken as 465 IU/mg; for Antidiuretic IU/mg 60 min: threshold level t1/2 60 min; for antidiuretic activity (in words): rat, in vivo
In short: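 Fasted (16 h) conscious male Wistar rats given a tap-water load of 4% body weight by stomach catheter. Test compound or saline was then injected s.c. (0.001–100 nmol/kg), and urine was collected for 5 h in metabolic cages. The half-excretion time t1/2 was plotted against dose. […] Groups were 4–5 rats, with 2–3 independent days per dose.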

strips of rat uterus [4] = conditions: cited from earlier work
[5] = tested on: arterial blood pressure (pressor response to AVP); conditions: cited from earlier work
[6] = tested on: conscious male rats (antidiuresis); conditions: cited from earlier work; for Antidiuretic IU/mg (200 min): 200 min level; for Antidiuretic IU/mg 60 min: threshold level 60 min; for Antidiuretic IU/mg: single value, ref Lebl (1987)
[7] = rat uterus strips, no Mg2+, average ± SEM, n = 3–5
[8] = ref Melin et al. (1986), Manning et al. (1995)

Aba[cis-Apc^2,Val^4]AVP [XI]
anti-oxytocic potency, times less potent than the mother compound III (strips of rat uterus [1]): ~10 times
Pressor IU/mg or pA2 (0 = no activity) [2]: 0
pressor activity (in words) [2]: eliminated its effect on blood pressure
Antidiuretic IU/mg [3]: 0 IU/mg

Aca[cis-Apc^2,Val^4]AVP [VIII]
Pressor IU/mg or pA2 (0 = no activity) [2]: 0
pressor activity (in words) [2]: eliminated its effect on blood pressure
Antidiuretic IU/mg (200 min) [3]: < 0.5 IU/mg
Antidiuretic IU/mg 60 min [3]: < 0.01 IU/mg

Hba[cis-Apc^2,Val^4]AVP [X]
anti-oxytocic potency, times less potent than the mother compound III (strips of rat uterus [1]): about 4 times
Antidiuretic IU/mg (200 min) [3]: < 0.5 IU/mg
Antidiuretic IU/mg 60 min [3]: < 0.01 IU/mg

[Acc^2,Val^4]AVP
Uterotonic in vitro no Mg2+ pA2 (strips of rat uterus [4]; ref Kowalczyk et al. (2004)): pA2 = 6.9
Pressor IU/mg ([5]; ref Kowalczyk et al. (2004)): 0.9 ± 0.30 IU/mg
Antidiuretic IU/mg (200 min) ([6]; ref Kowalczyk et al. (2004)): 23,000 IU/mg
Antidiuretic IU/mg 60 min ([6]; ref Kowalczyk et al. (2004)): 2,300 IU/mg

[Acc^2]AVP
Uterotonic in vitro no Mg2+ pA2 (strips of rat uterus [4]; ref Jastrzębska et al. (2003)): pA2 ~ 5.6
Pressor IU/mg ([5]; ref Jastrzębska et al. (2003)): 56.6 IU/mg
Antidiuretic IU/mg (200 min) ([6]; ref Jastrzębska et al. (2003)): ~9,300 IU/mg
Antidiuretic IU/mg 60 min ([6]; ref Jastrzębska et al. (2003)): 750–900 IU/mg

[Cpa^1,Acc^2]AVP
Uterotonic in vitro no Mg2+ pA2 (strips of rat uterus [4]; ref Jastrzębska et al. (2003)): 7.33

[Cpa^1,cis-Apc^2]AVP [VII]
Uterotonic in vitro no Mg2+ pA2 (anti-oxytocic) (strips of rat uterus [1]; [7]): pA2 = 7.85 + 0.14
Pressor pA2 (antagonist) [2]: pA2 ~ 6.2
pressor activity (in words) [2]: weak and low antagonistic activity
Antidiuretic IU/mg (200 min) [3]: 1 IU/mg
antidiuretic activity (in words) [3]: negligible
Antidiuretic IU/mg 60 min [3]: 0.05 IU/mg

[Cpa^1,cis-Apc^2]OT [XIV]
Uterotonic in vitro no Mg2+ pA2 (anti-oxytocic) (strips of rat uterus [1]; [7]): pA2 = 7.97 + 0.24
Pressor pA2 (antagonist) [2]: pA2 ~ 6.73

[Mpa^1,Acc^2]AVP
Uterotonic in vitro no Mg2+ pA2 (strips of rat uterus [4]; ref Kowalczyk et al. (2004)): ~5.6
Uterotonic in vitro no Mg2+ IU/mg (strips of rat uterus [4]; value in parentheses, ref Kowalczyk et al. (2004)): 0.7 IU/mg
Pressor IU/mg ([5]; ref Kowalczyk et al. (2004)): 17.2 ± 0.8 IU/mg
Antidiuretic IU/mg (200 min) ([6]; ref Kowalczyk et al. (2004)): 50,000 IU/mg
Antidiuretic IU/mg 60 min ([6]; ref Kowalczyk et al. (2004)): 4,500 IU/mg

[Mpa^1,cis-Apc^2,D-Arg^8]VP [VI]
Pressor pA2 (antagonist) [2]: pA2 ~ 7.1
Antidiuretic IU/mg (200 min) [3]: 1,000 IU/mg
Antidiuretic IU/mg 60 min [3]: 5 IU/mg

[Mpa^1,cis-Apc^2]OT [XIII]
Uterotonic in vitro no Mg2+ pA2 (anti-oxytocic) (strips of rat uterus [1]; [7]): pA2 = 8.11 + 0.18
Uterotonic in vitro no Mg2+ pA2 (anti-oxytocic) (strips of rat uterus [1]; rat uterus strips, no Mg2+, average ± SEM, n = 3–5, listed as [Mpa^1,cis-Apc^2]OT): 8.11
Pressor pA2 (antagonist) [2]: pA2 ~ 6.0
antidiuretic activity (in words) [3]: inactive
Antidiuretic IU/mg [3]: 0 IU/mg

[Mpa^1]OT
Uterotonic in vitro no Mg2+ IU/mg (strips of rat uterus [4]; ref Lebl (1987)): 803 IU/mg
Pressor IU/mg ([5]; ref Lebl (1987)): 1.44 IU/mg
Antidiuretic IU/mg [6]: 19 IU/mg

[cis-Apc^2,D-Arg^8]VP
Pressor pA2 (antagonist) [2]: pA2 ~ 7.1
Antidiuretic IU/mg (200 min) [3]: 200 IU/mg
antidiuretic activity (in words) [3]: negligible
antidiuretic potency relative to AVP ([3]; t1/2 level of 200 min): about 43%
Antidiuretic IU/mg 60 min [3]: 1 IU/mg

[cis-Apc^2]OT [XII]
Uterotonic in vitro no Mg2+ pA2 (anti-oxytocic) (strips of rat uterus [1]; [7]): pA2 = 7.89 + 0.07
Pressor pA2 (antagonist) [2]: pA2 ~ 5.75
pressor activity (in words) [2]: weak

arginine vasopressin (CYFQNCPRG-NH2; disulfide 1-6; UniProt P01185 20-28, looked up) [AVP]
Uterotonic in vitro no Mg2+ IU/mg (strips of rat uterus [4]; ref Lebl (1987)): 17 IU/mg
Pressor IU/mg ([5]; ref Lebl (1987)): 412 IU/mg
Antidiuretic IU/mg [6]: 465 IU/mg

d[D-Tyr(Et)^2,Thr^4]OVT [Atosiban]
Uterotonic in vitro no Mg2+ pA2 (strips of rat uterus [4]; [8]): 7.71 and 7.71 ± 0.05
Pressor pA2 [5, 8]: pA2 = 6.14 ± 0.02
Antidiuretic pA2 [6, 8]: pA2 = 5.9

oxytocin [OT]
Uterotonic in vitro no Mg2+ IU/mg (strips of rat uterus [4]; ref Lebl (1987)): 450 IU/mg
Pressor IU/mg ([5]; ref Lebl (1987)): 5 IU/mg
Antidiuretic IU/mg [6]: 5 IU/mg

t-Bba[cis-Apc^2,Val^4]AVP [IX]
Uterotonic in vitro no Mg2+ IU/mg (agonist) (strips of rat uterus [1]; [7]): 10.1 ± 3.8 IU/mg and 10.1 + 3.8 IU/mg
Pressor IU/mg or pA2 (0 = no activity) [2]: 0
pressor activity (in words) [2]: eliminated its effect on blood pressure
Antidiuretic IU/mg (200 min) [3]: < 0.5 IU/mg
Antidiuretic IU/mg 60 min [3]: < 0.01 IU/mg
